A short description of data set [1]: Toxicity in brine shrimp. Type of data set: organism-based. The conditions noted are these: artemia salina, in vivo; read-out: LD50 (the source's name). The method in brief:
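Lethality test using brine shrimp (Artemia salina).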

For the next data set, the system named is Escherichia coli. As to the kind of experiment: Antibacterial activity against Escherichia coli by well diffusion method. In kind it is functional, organism-based. The method in brief:
(§1)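 Agar well diffusion test run against E. coli and S. aureus, with chloromycetin as the positive control.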

In a further data set the test system is Staphylococcus aureus. As to the kind of experiment: Antibacterial activity against Staphylococcus aureus by well diffusion method. In kind it is functional, organism-based. The method in brief:
as §1

The test system of a further data set is HL-60. Nature of the data set: Cytotoxicity against human HL60 cells. Type of data set: functional, cell-based.
Another data set deals with K562. As to the kind of experiment: Cytotoxicity against human K562 cells. In kind it is functional, cell-based.
A further data set has as its system Bel-7402. As to the kind of experiment: Cytotoxicity against human Bel7402 cells. In kind it is functional, cell-based.
A further data set relates to MDA-MB-231. As to the kind of experiment: Cytotoxicity against human MDA-MB-231 cells. In kind it is functional, cell-based.

Experimental findings from ChEMBL document CHEMBL2429860, “4-Phenyl-3,4-dihydroquinolone derivatives from Aspergillus nidulans MA-143, an endophytic fungus isolated from the mangrove plant Rhizophora stylosa” (J Nat Prod, 2013) are described below.

The structures appear in SMILES notation. Activity calls are given as the source filed them. No cut-off for these calls is given here.

Regarding `CO[C@@H]1C(=O)Nc2ccc(/C=C/[C@@]3(C)CC[C@H](C(C)(C)O)O3)c(O)c2[C@@]1(O)c1ccccc1`, the LC50 in data set [1] is 7.1 µM. Further, the outcome in the data set on Escherichia coli, in the data set on Staphylococcus aureus, with HL-60, in the data set on K562, with Bel-7402 and with MDA-MB-231 was inactive.

For `CO[C@@H]1C(=O)Nc2ccc(/C=C/[C@]3(C)CCC(=O)[C@@H](C)C3)c(O)c2[C@@]1(O)c1ccccc1` [AFLAQUINOLONE A], in data set [1], the LC50 came to 5.5 µM.

As for `O=C1Nc2ccccc2[C@@](O)(c2ccc(O)cc2)[C@@H]1O`, the outcome in the data set with Escherichia coli, with Staphylococcus aureus, with HL-60, in the data set with K562, in the data set with Bel-7402 and in the data set on MDA-MB-231 was inactive.

For `CO[C@@H]1C(=O)Nc2ccc(CC=C(C)C)c(O)c2[C@@]1(O)c1ccccc1`, in data set [1], the LC50 amounted to 4.5 µM. Further, the outcome with Escherichia coli, in the data set with Staphylococcus aureus, with HL-60, with K562, in the data set with Bel-7402 and with MDA-MB-231 was inactive.

`CO[C@@H]1C(=O)Nc2ccccc2[C@@]1(O)c1ccccc1`: the outcome in the data set with Escherichia coli, in the data set on Staphylococcus aureus, with HL-60, in the data set with K562, with Bel-7402 and with MDA-MB-231 was inactive.

In the case of `CO[C@@H]1C(=O)Nc2ccc(O)cc2[C@@]1(O)c1ccccc1`, the outcome in the data set with Escherichia coli, in the data set on Staphylococcus aureus, with HL-60, with K562, in the data set on Bel-7402 and in the data set with MDA-MB-231 was inactive.

In the case of `C=C(C)[C@H]1CC[C@](C)(/C=C/c2ccc3c(c2O)[C@@](O)(c2ccccc2)[C@H](OC)C(=O)N3)O1`, the result with Escherichia coli, in the data set with Staphylococcus aureus, with HL-60, in the data set on K562, in the data set with Bel-7402 and with MDA-MB-231 was inactive.
